What was measured:
PRC2 = PRC2 (Homo sapiens, UniProt Q15910); assay: Differential scanning fluorimetry binding assay; conditions: 750 nM PRC2, 20 μM compound, 200 μM activating peptide; mean ± SEM, N = 3
In short: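 In-house pentameric PRC2 was mixed with test compound, H3K27me3 activator peptide and 4× thermal-shift dye in 50 mM Hepes pH 7.4, 100 mM NaCl, 1 mM TCEP, 0.2% DMSO. The mix was equilibrated 90 min at RT, then melted from 25 °C to 95 °C at 0.05 °C/s in a real-time PCR instrument. Tm was taken from the first-derivative peak and from a Boltzmann fit. ΔTm is compound minus DMSO control.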

Plasma protein binding = assay type: in vitro ADME
[1] = tested on: H3K27me3 levels in KARPAS-422 tumors; assay: Tumor pharmacodynamic assay; assay type: in vivo, mice; conditions: Day 12

Chain of PRC2 (Q15910 whole entry): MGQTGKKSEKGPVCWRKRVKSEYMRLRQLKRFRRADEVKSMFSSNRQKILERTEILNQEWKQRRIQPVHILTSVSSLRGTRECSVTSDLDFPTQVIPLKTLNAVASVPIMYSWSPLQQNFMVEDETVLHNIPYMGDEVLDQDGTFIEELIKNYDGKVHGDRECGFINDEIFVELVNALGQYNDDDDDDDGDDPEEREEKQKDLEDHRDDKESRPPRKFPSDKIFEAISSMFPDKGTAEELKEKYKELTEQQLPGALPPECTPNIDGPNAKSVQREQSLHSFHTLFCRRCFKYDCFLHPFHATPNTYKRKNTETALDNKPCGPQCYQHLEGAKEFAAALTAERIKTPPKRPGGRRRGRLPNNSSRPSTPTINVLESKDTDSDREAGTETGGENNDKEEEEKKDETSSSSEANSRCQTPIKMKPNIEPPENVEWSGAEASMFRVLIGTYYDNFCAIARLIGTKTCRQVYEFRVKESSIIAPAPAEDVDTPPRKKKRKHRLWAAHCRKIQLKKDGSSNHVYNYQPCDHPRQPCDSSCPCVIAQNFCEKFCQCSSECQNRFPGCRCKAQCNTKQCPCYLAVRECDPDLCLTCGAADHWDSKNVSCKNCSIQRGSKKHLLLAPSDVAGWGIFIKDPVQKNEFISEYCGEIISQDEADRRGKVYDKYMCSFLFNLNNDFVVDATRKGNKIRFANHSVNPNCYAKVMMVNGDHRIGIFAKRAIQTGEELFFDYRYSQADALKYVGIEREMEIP
Chain of PRC2 (O75530 whole entry partner): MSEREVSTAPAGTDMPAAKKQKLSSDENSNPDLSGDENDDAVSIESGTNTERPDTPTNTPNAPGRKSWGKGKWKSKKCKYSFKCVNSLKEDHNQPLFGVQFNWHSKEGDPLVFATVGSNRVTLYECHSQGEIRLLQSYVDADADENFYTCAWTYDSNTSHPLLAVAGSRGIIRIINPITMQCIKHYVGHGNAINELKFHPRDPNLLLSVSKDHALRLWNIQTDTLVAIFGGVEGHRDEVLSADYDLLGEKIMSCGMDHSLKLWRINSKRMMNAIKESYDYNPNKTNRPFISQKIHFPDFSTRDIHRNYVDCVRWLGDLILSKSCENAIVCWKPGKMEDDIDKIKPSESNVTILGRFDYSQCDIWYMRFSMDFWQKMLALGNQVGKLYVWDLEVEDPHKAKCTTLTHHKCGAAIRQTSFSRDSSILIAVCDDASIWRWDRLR
Chain of PRC2 (Q15022 whole entry partner): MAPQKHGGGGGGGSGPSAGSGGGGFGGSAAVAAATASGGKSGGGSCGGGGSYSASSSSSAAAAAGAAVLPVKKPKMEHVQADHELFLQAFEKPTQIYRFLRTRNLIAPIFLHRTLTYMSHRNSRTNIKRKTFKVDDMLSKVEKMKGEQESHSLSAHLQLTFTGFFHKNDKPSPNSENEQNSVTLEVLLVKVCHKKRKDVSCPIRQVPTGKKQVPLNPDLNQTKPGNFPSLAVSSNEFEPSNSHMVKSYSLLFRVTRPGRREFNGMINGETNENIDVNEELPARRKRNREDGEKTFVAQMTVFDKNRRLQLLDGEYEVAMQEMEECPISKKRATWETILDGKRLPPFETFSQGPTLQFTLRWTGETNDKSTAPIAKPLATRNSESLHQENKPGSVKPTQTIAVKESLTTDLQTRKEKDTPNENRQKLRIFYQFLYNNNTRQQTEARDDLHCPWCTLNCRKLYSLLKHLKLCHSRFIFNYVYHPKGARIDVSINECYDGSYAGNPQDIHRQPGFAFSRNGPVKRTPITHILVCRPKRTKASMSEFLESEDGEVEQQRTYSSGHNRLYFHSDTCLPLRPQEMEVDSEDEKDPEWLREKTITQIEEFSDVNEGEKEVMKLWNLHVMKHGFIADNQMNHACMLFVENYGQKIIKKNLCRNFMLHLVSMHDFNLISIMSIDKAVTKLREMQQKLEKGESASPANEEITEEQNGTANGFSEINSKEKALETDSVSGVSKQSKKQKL
Chain of PRC2 (Q16576 whole entry partner): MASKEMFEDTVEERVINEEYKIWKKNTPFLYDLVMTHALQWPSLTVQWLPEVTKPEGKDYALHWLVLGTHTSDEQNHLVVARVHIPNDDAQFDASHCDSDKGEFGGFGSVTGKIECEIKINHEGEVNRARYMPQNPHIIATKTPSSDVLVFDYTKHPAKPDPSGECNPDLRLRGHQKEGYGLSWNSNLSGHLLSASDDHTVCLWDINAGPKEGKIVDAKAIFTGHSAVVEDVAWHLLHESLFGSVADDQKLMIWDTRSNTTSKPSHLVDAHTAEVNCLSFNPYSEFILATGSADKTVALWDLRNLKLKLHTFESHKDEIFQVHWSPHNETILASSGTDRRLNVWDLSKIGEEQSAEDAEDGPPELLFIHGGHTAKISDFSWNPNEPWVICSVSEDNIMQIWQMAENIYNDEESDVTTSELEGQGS
Chain of PRC2 (Q09028 whole entry partner): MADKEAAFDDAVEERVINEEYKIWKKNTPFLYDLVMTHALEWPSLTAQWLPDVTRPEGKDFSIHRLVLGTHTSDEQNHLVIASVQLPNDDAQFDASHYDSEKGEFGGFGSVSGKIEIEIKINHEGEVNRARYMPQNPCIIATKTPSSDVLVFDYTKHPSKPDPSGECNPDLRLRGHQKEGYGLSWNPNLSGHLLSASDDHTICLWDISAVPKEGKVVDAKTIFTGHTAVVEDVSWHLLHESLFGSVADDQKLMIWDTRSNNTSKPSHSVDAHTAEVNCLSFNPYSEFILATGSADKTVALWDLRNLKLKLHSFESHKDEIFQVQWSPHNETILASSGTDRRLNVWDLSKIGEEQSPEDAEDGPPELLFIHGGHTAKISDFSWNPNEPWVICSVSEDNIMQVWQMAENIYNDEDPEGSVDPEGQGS

Row | Structure (SMILES) | ΔTmD (first derivative melting peak) (PRC2) | fraction unbound (Plasma protein binding) | total plasma levels (25 mg/kg QD PO, 1 h postdose on Day 12) | total concentration in tumors (female, CB-17 SCID, mouse, in vivo) | reduction in H3K27me3 levels in tumors ([1]; 25 mg/kg QD PO) | H3K27me3 levels in tumors ([1]; 160 mg/kg BID PO)
1 | COc1cc(C)[nH]c(=O)c1CNC(=O)c1c(C)n([C@H](C)C2CCN(CC(F)(F)F)CC2)c2ccccc12 [CPI-1205, (R)-N-((4-Methoxy-6-methyl-2-oxo-1,2-dihydropyridin-3-yl)methyl)-2-methyl-1-(1-(1-(2,2,2-trifluoroethyl)piperidin-4-yl)ethyl)-1H-indole-3-carboxamide] | 11.54 ± 0.05 °C | – | – | – | – | –
2 | CCN(c1cc(-c2ccc(CN3CCOCC3)cc2)cc(C(=O)NCc2c(C)cc(C)[nH]c2=O)c1C)C1CCOCC1 [Tazemetostat] | – | 0.009 | 6100 ng/mL | 730 ng/g | no statistically significant reduction | significant loss of H3K27me3 levels
